Screens as filed in PubChem BioAssay.
CHRM5 PAM – positive allosteric modulators of human muscarinic M5 receptor; hit rate 0.3% among 360,000; activation, % at 3 µM; CHO-K1 hM5, Fluo-8 calcium, ACh EC20 PAM; 0% = ACh EC20, 100% = ACh EC100; AID 624038;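 active = activation above the run cutoff, the mean activation of all test compounds plus 3 SD, cut at about 18% in these data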
Target sequence (P08912 whole entry, looked up): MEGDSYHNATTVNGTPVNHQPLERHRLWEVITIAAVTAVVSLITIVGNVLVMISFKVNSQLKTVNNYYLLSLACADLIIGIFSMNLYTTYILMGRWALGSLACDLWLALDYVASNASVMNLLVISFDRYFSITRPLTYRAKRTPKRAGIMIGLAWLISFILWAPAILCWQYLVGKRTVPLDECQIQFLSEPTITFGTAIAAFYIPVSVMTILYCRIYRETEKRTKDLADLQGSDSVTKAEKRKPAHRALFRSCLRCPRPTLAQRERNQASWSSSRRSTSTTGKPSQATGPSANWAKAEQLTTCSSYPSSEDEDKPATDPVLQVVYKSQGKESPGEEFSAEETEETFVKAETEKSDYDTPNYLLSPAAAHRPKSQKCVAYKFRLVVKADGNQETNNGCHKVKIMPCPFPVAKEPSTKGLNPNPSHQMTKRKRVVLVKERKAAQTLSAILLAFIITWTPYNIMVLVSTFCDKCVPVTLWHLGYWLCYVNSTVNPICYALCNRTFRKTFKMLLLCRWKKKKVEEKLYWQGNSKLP
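Test system: CHO-K1 hM5 cells / Doses: single-point, 3 µM nominal / Times: Post-acetylcholine fluorescence recording 140 s / Technique: Fluo-8 calcium fluorescence / Measure: Max/basal fluorescence ratio as % of EC20–EC100 ACh window / Benchmarks: low control EC20 acetylcholine (0%), high control EC100 acetylcholine (100%) / Replicates: one well per compound, no replicates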
M4 antag – antagonists of human muscarinic M4 receptor (CHRM4); inhibition, % at 3 µM; hit rate 0.73% among 360,000; P08173; CHO-hM4 cells, ACh EC80, Fluo-8 calcium fluorescence;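 active = inhibition above its plate's cutoff, the mean inhibition of sample wells plus 3 SD, cut at about 27% in these data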
M5 antag – CHRM5 antagonism in calcium assay; hit rate 0.59% among 360,000; P08912; inhibition, % at 3 µM; CHO-hM5 cells, Fluo-8 calcium fluorescence, ACh EC80;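 active = inhibition above a per-plate cutoff, the mean of that plate's test compounds plus 3 SD, cut at about 27% in these data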
CHRM4 PAM – CHRM4 positive allosteric modulation; P08173; CHO-K1 hM4/Gqi5, Fluo-8 calcium fluorescence, ACh EC20; 0% = ACh EC20, 100% = maximal ACh; activation, % at 3 µM; hit rate 0.4% among 360,000; AID 624126;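 active = activation above its plate's cutoff, the mean activation of sample wells plus 3 SD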
CHRM4 agonist – CHRM4 agonism in calcium assay; CHO-K1 hM4/Gqi5, Fluo-8 calcium fluorescence; vehicle 0%, full acetylcholine response 100%; activation, % at 3 µM; P08173; AID 624127; hit rate 0.14% among 360,000;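 active = activation above the run mean over all test wells plus 3 SD, cut at about 32% in these data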;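 note: peak over basal fluorescence ratio per well then scaled between controls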
CHRM5 agonist – agonists of human muscarinic M5 receptor (CHRM5); P08912; CHO-K1 hM5 cells, Fluo-8 calcium fluorescence; 0% DMSO wells, 100% maximal acetylcholine response; activation, % at 3 µM; hit rate 0.19% among 360,000;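 active = activation above the run's mean over test compounds plus 3 SD, cut at about 23% in these data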;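 note: signal is peak over basal fluorescence ratio across the kinetic read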
Numbers stand for hits; n = inactive. Sampled rows, rich in hits. Any-hit rate of the full collection: about 1.8%.

SMILES	CHRM5 PAM	M4 antag	M5 antag	CHRM4 PAM	CHRM4 agonist	CHRM5 agonist
Cc1nc2ccccc2n1CC(=O)c1ccccc1	n	n	n	n	n	n
COc1ccc(-n2nnnc2C(c2cc3ccccc3o2)N2CCN(C/C=C/c3ccccc3)CC2)cc1 (configuration not stated)	n	n	36	n	n	n
c1ccc2c(c1)nc1n2CC2CON(C3CCCCC3)C12 (configuration not stated)	n	n	n	24.9	n	n
CCn1c(=O)c(=O)[nH]c2cc(C(=O)NC3CCCc4ccccc43)ccc21 (configuration not stated)	n	n	n	36	n	n
Cc1cccc(-c2ccc(O)cc2CN2CCN(c3ncc(Cc4ccccc4)cn3)CC2)c1	n	n	n	n	n	n
Cn1c(=O)c2c(nc(Oc3ccc4c(c3)OCO4)n2Cc2ccc(Cl)cc2)n(C)c1=O	33	n	n	n	n	n
COC(=O)c1cc(=O)nc(NNC(C)=O)s1	n	n	n	n	n	n
O=C1c2ccccc2S(=O)(=O)c2cc(C(=O)N(c3ccccn3)c3ccccn3)ccc21	n	n	n	n	77	67
COc1ccc(NC(=O)C2(N(C(=O)Cn3nnnc3N)c3ccc(OC)cc3)CCCCC2)cc1	n	n	n	n	n	n
OC(CCN1CC2CCC(CC2)C1)(Cc1ccccc1)c1ccco1 (configuration not stated)	n	34	27	n	n	n
COc1ccc2c(c1)CCc1cn3nc(C)cc3nc1-2	18.7	n	n	n	n	n
CCCC(C)C(=O)Nc1ccc(S(N)(=O)=O)cc1 (configuration not stated)	n	n	n	23	n	n
CCC(C)N(C)Cc1cccc(C2(O)CCN(S(=O)(=O)c3ccc(F)c(C)c3)CC2)c1 (configuration not stated)	n	66	n	n	n	n
Cc1ccc(Nc2nc(N)nc(N)c2N=O)cc1Cl	n	n	n	n	n	44.6
O=C(N/N=C/c1ccccc1)C(=O)N/N=C/c1ccccc1	n	n	n	n	n	n
CC1(C(=O)NS(=O)(=O)c2ccc3c(c2)CCO3)CCN1C(=O)Cc1ccc(-c2ccccc2)cc1 (configuration not stated)	n	n	n	n	n	n
CC(C)OP(=O)(OC(C)C)C(Nc1cccc(C(=O)O)c1)c1ccccc1 (configuration not stated)	n	n	n	n	n	n
C/C(=N\NC(=O)CNC(=O)c1cccc(F)c1)c1ccc2ccccc2c1	n	40	n	n	n	n
O=C(c1ccc2c(=O)n3c(nc2c1)CCCCC3)N1CCN(C(c2ccccc2)c2ccccc2)CC1	n	64	n	n	n	n
C[C@@H]1CN([C@@H](C)CO)C(=O)c2ccccc2-c2ccccc2CO[C@@H]1CN(C)S(=O)(=O)c1ccc(C(F)(F)F)cc1	n	n	n	n	n	n
CN(C)CCCNC(=O)OC1CC2CC1[C@H]1CCCCN1C2=O (some centres not stated)	n	n	n	n	n	n
CC1(C)NC(=O)N(CC(O)COc2ccccc2C(=O)Nc2ccccc2)C1=O (configuration not stated)	n	n	n	n	n	n
CCOC(=O)C1CCCN(C(=S)Nc2ccc(C)cc2C)C1 (configuration not stated)	n	n	n	n	n	36
Cc1sc2nc(CN3CCCC3)nc(N3CCC(C(N)=O)CC3)c2c1C	n	n	n	30.5	n	n
CCOC(=O)CSC(=S)NC(=O)c1ccc(OC)cc1	n	n	n	35.4	n	n
SMILES	CHRM5 PAM	M4 antag	M5 antag	CHRM4 PAM	CHRM4 agonist	CHRM5 agonist
CCC(c1nnnn1C(C)(C)C)N1CCN(C/C=C/c2ccccc2)CC1 (configuration not stated)	n	n	n	n	n	n
CC1=C(C(=O)N2CCCCCC2)CC(CC(=O)NC2CCCC2)C(=O)N1Cc1ccc(F)cc1 (configuration not stated)	n	n	n	n	n	n
NCCCCCc1nnc(SCc2ccc(Cl)cc2Cl)o1	n	50	43	n	n	n
CCN(CC)CCNC(=O)c1ccc2c(=O)n(C3CCCC3)c(=S)[nH]c2c1	n	27	n	n	n	n
COc1ccccc1Oc1ncnc2c1cnn2-c1ccccc1	n	n	n	n	n	n
CC(C)c1nc2n[nH]c(N)c2c2c1CCCC2	n	n	n	23	n	n
Cc1cc(C(=O)CSc2nc3ccccc3c(=O)[nH]2)c(C)n1CC1CCCO1 (configuration not stated)	n	27.1	35.7	n	n	n
CCN(CC)c1nc2c(c(=O)n(C)c(=O)n2C)n1CCCc1ccccc1	n	n	n	n	n	n
O=C(c1ccc(S(=O)(=O)N2CCCCCC2)cc1)N1CCN(c2ccccc2)CC1	n	n	28	n	n	n
CC(C)C[C@H]1CNC(=S)N1C[C@H]1CCCN1C[C@H](CC(C)C)N1C[C@H](Cc2ccc(O)cc2)N(CC2CCCCC2)C1=S	n	n	n	n	n	n
CCOC(=O)c1cnc2c(C)cccc2c1NCCCN1CCOCC1	n	n	n	20.2	n	n
CC(=O)c1c(C)n(CC(=O)NCc2ccc3c(c2)OCO3)c2ccccc12	n	n	29	n	n	n
CCN(CCCNc1cc2c(c(N)c1S(=O)(=O)O)C(=O)c1ccccc1C2=O)c1ccccc1	n	n	n	n	n	n
CC1(C(=O)NCc2cccc3ccccc23)CCN1Cc1cccc2c1OCO2 (configuration not stated)	n	n	n	n	n	n
O=[N+]([O-])c1ccc2c(c1)C(O)n1nc(-c3ccc(Cl)cc3Cl)nc1S2 (configuration not stated)	25	n	n	n	n	n
COc1cc(OC)nc(NC(=O)CSc2nnc(-c3ccccc3)n2C2CCCCC2)n1	25	n	n	n	n	n
CCCc1cc(C(=O)NNC(=S)NCc2ccccc2)cs1	n	n	n	n	n	n
COc1ccccc1CCNC(=O)Cn1c(=O)oc2ccccc21	n	n	40	n	n	n
COc1ccccc1CNC(=O)Cn1nc(C)c([N+](=O)[O-])c1C	n	n	n	n	n	n
O=C(Nc1ccc(F)c(Cl)c1)Nc1nnc([C@H]2C[C@H](O)[C@@H](CO)O2)s1	n	n	n	n	n	n
Nc1ccccc1SC1CC(=O)N(c2ccc(Cl)c(Cl)c2)C1=O (configuration not stated)	n	n	27.8	n	n	n
C#CCN(C)CC/C=C1\c2ccccc2CSc2ccccc21	n	31.9	36.9	n	n	n
CN(C)S(=O)(=O)c1cccc(CSCc2cccc(S(=O)(=O)N(C)C)c2)c1	n	n	41	n	n	n
COc1cccc(C(NC(C)=O)c2nc(-c3cccc(C#N)c3)cs2)c1 (configuration not stated)	n	n	n	n	n	n
COc1ccc(C(=O)Nc2cc(-c3ccccc3)nn2-c2ccccc2F)cc1	25	n	n	n	n	n
Cc1ccc(C2(c3ccccc3)NC(=O)N(CC(=O)NCc3ccco3)C2=O)cc1C (configuration not stated)	18	n	n	n	n	n
COCCn1c(=NC(=O)C2COc3ccccc3O2)sc2cc(S(N)(=O)=O)ccc21 (configuration not stated)	n	n	n	n	n	n
C=CCOc1cccc(C(=O)/C=C2/C(=O)Nc3ccccc32)c1	n	n	n	n	n	n
